In brackets after ≈: the same amount, converted by molar mass.
Experiments:
MCF7 = experiment: Cytotoxicity against human MCF7 cells assessed as cell growth after 2 days by sulforhodamine B assay; format: functional; conditions: MCF7, 48 h
In short: (§1)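 NCI cell lines were run by the Monks method: cells were plated with compounds from DMSO stocks and incubated 2 days at 37 °C in 5% CO2, in duplicate. Cells were fixed with cold TCA, stained with 0.4% SRB, and the bound dye was solubilized in 10 mM tris-base and read at 515 nm. The zero-day control was subtracted, and GI50 was taken from the curves.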

Nannizzia gypsea = experiment: Antifungal activity against Microsporum gypseum C 115 2000; format: functional
In short: (§2)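 Dermatophytes tested by CLSI M38-A2 microdilution in MOPS-buffered RPMI-1640 at pH 7.0. Inoculum 1-5 × 10^3 CFU/mL; compounds 250 to 0.24 µg/ml in twofold steps, final DMSO <1%. Incubated at 28 °C in a moist, dark chamber and read according to control growth. MIC is the lowest concentration with complete inhibition. MFC is the lowest concentration with no growth after duplicate subculture on SDA.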

Candida tropicalis = experiment: Antifungal activity against Candida tropicalis C 131 2000; format: functional
In short: (§3)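 CLSI M27-A3 broth microdilution in RPMI-1640 buffered to pH 7.0 with MOPS. Inoculum 1-5 × 10^3 CFU/mL. Compound twofold dilutions from 250 to 0.24 µg/ml, final DMSO <1%. Incubated at 35 °C in a moist, dark chamber and read at 48 h. MIC is the lowest concentration giving total growth inhibition. For MFC, 5 µL from clear wells was plated in duplicate on SDA; MFC is the lowest concentration with no growth.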

Candida albicans = experiment: Antifungal activity against Candida albicans ATCC 10213; format: functional; in short: as §3
[1] = Cytotoxicity against human erythrocytes assessed as hemolysis by spectrometric analysis; format: cell-based, Erythrocyte
In short: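 Human heparinized red blood cells were washed in PBS at pH 7.0 and suspended at 4% in sterile 5% glucose. Compounds from DMSO stocks were diluted in 5% glucose to final concentrations of 250 to 0.24 µg/ml and incubated with the cells at 37 °C. Released hemoglobin was read at 540 nm. HC50 is the concentration giving 50% lysis relative to the drug-free value.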

Trichophyton rubrum = experiment: Antifungal activity against Trichophyton rubrum C 113 2000; format: functional; in short: as §2
SF-268 = experiment: Cytotoxicity against human SF268 cells assessed as cell growth after 2 days by sulforhodamine B assay; format: functional; conditions: SF-268, 48 h; in short: as §1
Aspergillus niger = experiment: Antifungal activity against Aspergillus niger ATCC 9029; format: functional
In short: (§4)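 Broth microdilution per CLSI M38-A2 in RPMI-1640 with MOPS at pH 7.0. Inoculum 1-5 × 10^3 CFU/mL, with twofold compound dilutions spanning 250-0.24 µg/ml (final DMSO <1%). Plates incubated at 35 °C, moist and dark, and read when the control fungus had grown. MIC is total growth inhibition. MFC comes from subculturing clear wells in duplicate onto SDA.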

Saccharomyces cerevisiae = experiment: Antifungal activity against Saccharomyces cerevisiae ATCC 9763; format: functional; in short: as §3
[2] = test system: Trichophyton mentagrophytes; experiment: Antifungal activity against Trichophyton mentagrophytes ATCC 9972; format: functional; in short: as §2
Aspergillus fumigatus = experiment: Antifungal activity against Aspergillus fumigatus ATCC 26934; format: functional; in short: as §4
Cryptococcus neoformans = experiment: Antifungal activity against Cryptococcus neoformans ATCC 32264; format: functional; in short: as §3
Aspergillus flavus = experiment: Antifungal activity against Aspergillus flavus ATCC 9170; format: functional; in short: as §4
NCI-H460 = experiment: Cytotoxicity against human H460 cells assessed as cell growth after 2 days by sulforhodamine B assay; format: functional; conditions: NCI-H460, 48 h; in short: as §1

Row | SMILES | GI50 (MCF7) [µg/mL] | MFC (Nannizzia gypsea) [µg/mL] | MIC (Nannizzia gypsea) [µg/mL] | MFC (Candida tropicalis) [µg/mL] | MIC (Candida albicans) [µg/mL] | HC50 [1] [µg/mL] | MFC (Trichophyton rubrum) [µg/mL] | MIC (Trichophyton rubrum) [µg/mL] | GI50 (SF-268) [µg/mL] | MFC (Aspergillus niger) [µg/mL] | MIC (Aspergillus niger) [µg/mL] | MFC (Saccharomyces cerevisiae) [µg/mL] | MIC (Saccharomyces cerevisiae) [µg/mL] | MFC [2] [µg/mL] | MIC [2] [µg/mL] | MFC (Aspergillus fumigatus) [µg/mL] | MIC (Aspergillus fumigatus) [µg/mL] | MFC (Cryptococcus neoformans) [µg/mL] | MIC (Cryptococcus neoformans) [µg/mL] | MFC (Aspergillus flavus) [µg/mL] | also measured
1 | O=C1C=CC(=O)N1c1ccc2c(c1)OCO2 | > 10 | 1.95 (≈ 8.98 µM) | 1.95 (≈ 8.98 µM) | 62.5 (≈ 288 µM) | 31.2 (≈ 144 µM) | > 250 | 3.9 (≈ 18 µM) | 1.95 (≈ 8.98 µM) | > 10 | 125 (≈ 576 µM) | 62.5 (≈ 288 µM) | 15.6 (≈ 72 µM) | 7.81 (≈ 36 µM) | 3.9 (≈ 18 µM) | 1.95 (≈ 8.98 µM) | 125 (≈ 576 µM) | 62.5 (≈ 288 µM) | 15.6 (≈ 72 µM) | 7.81 (≈ 36 µM) | 125 (≈ 576 µM) | MIC (Candida tropicalis): 31.2 µg/mL (≈ 144 µM); MFC (Candida albicans): 62.5 µg/mL (≈ 288 µM); MIC (Aspergillus flavus): 62.5 µg/mL (≈ 288 µM); GI50 (NCI-H460): > 10 µg/mL
2 | O=C1C=CC(=O)N1CCCc1ccccc1 | 5.2 (≈ 24.2 µM) | 1.95 (≈ 9.06 µM) | 0.97 (≈ 4.51 µM) | 15.6 (≈ 72.6 µM) | 3.9 (≈ 18.1 µM) | > 250 | 1.95 (≈ 9.06 µM) | 1.95 (≈ 9.06 µM) | 5.8 (≈ 26.9 µM) | 15.6 (≈ 72.6 µM) | 15.6 (≈ 72.6 µM) | 1.95 (≈ 9.06 µM) | 0.97 (≈ 4.51 µM) | 7.81 (≈ 36.3 µM) | 3.9 (≈ 18.1 µM) | 31.2 (≈ 145 µM) | 15.6 (≈ 72.6 µM) | 31.2 (≈ 145 µM) | 15.6 (≈ 72.6 µM) | 62.5 (≈ 290 µM) | MIC (Candida tropicalis): 3.9 µg/mL (≈ 18.1 µM); MIC (Aspergillus flavus): 31.2 µg/mL (≈ 145 µM); GI50 (NCI-H460): > 10 µg/mL
3 | O=C1C=CC(=O)N1c1ccccc1 | > 10 | 15.6 (≈ 90.3 µM) | 7.81 (≈ 45.1 µM) | 15.6 (≈ 90.3 µM) | 3.9 (≈ 22.5 µM) | > 250 | 7.81 (≈ 45.1 µM) | 3.9 (≈ 22.5 µM) | > 10 | 62.5 (≈ 361 µM) | 31.2 (≈ 180 µM) | 7.81 (≈ 45.1 µM) | 3.9 (≈ 22.5 µM) | 7.81 (≈ 45.1 µM) | 7.81 (≈ 45.1 µM) | > 250 | 250 (≈ 1440 µM) | 62.5 (≈ 361 µM) | 15.6 (≈ 90.3 µM) | 125 (≈ 722 µM) | MFC (Candida albicans): 7.81 µg/mL (≈ 45.1 µM); MIC (Aspergillus flavus): 62.5 µg/mL (≈ 361 µM); GI50 (NCI-H460): > 10 µg/mL
4 | CC(C)(C)c1ccccc1N1C(=O)C=CC1=O | > 10 | 3.9 (≈ 17 µM) | 1.95 (≈ 8.5 µM) | 3.9 (≈ 17 µM) | 3.9 (≈ 17 µM) | > 250 | 3.9 (≈ 17 µM) | 1.95 (≈ 8.5 µM) | > 10 | 125 (≈ 545 µM) | 62.5 (≈ 273 µM) | 7.81 (≈ 34.1 µM) | 3.9 (≈ 17 µM) | 3.9 (≈ 17 µM) | 1.95 (≈ 8.5 µM) | 31.2 (≈ 136 µM) | 15.6 (≈ 68.2 µM) | 7.81 (≈ 34.1 µM) | 3.9 (≈ 17 µM) | 62.5 (≈ 273 µM) | MIC (Candida tropicalis): 3.9 µg/mL (≈ 17 µM); MFC (Candida albicans): 3.9 µg/mL (≈ 17 µM); MIC (Aspergillus flavus): 62.5 µg/mL (≈ 273 µM); GI50 (NCI-H460): > 10 µg/mL
5 | O=C1C=CC(=O)N1c1ccc(Cl)cc1 | > 10 | 7.81 (≈ 37.6 µM) | 3.9 (≈ 18.8 µM) | 15.6 (≈ 75.3 µM) | 62.5 (≈ 301 µM) | > 250 | 7.81 (≈ 37.6 µM) | 3.9 (≈ 18.8 µM) | > 10 | 62.5 (≈ 301 µM) | 31.2 (≈ 151 µM) | 7.81 (≈ 37.6 µM) | 3.9 (≈ 18.8 µM) | 7.81 (≈ 37.6 µM) | 3.9 (≈ 18.8 µM) | 125 (≈ 602 µM) | 62.5 (≈ 301 µM) | 7.81 (≈ 37.6 µM) | 3.9 (≈ 18.8 µM) | 125 (≈ 602 µM) | MIC (Candida tropicalis): 7.81 µg/mL (≈ 37.6 µM); MFC (Candida albicans): 62.5 µg/mL (≈ 301 µM); MIC (Aspergillus flavus): 62.5 µg/mL (≈ 301 µM); GI50 (NCI-H460): > 10 µg/mL
6 | CC1=CC(=O)N(CCCc2ccccc2)C1=O | > 10 | 7.81 (≈ 34.1 µM) | 3.9 (≈ 17 µM) | 125 (≈ 545 µM) | 62.5 (≈ 273 µM) | > 250 | 3.9 (≈ 17 µM) | 1.95 (≈ 8.5 µM) | > 10 | 31.2 (≈ 136 µM) | 31.2 (≈ 136 µM) | 62.5 (≈ 273 µM) | 15.6 (≈ 68.2 µM) | 31.2 (≈ 136 µM) | 15.6 (≈ 68.2 µM) | 31.2 (≈ 136 µM) | 15.6 (≈ 68.2 µM) | 31.2 (≈ 136 µM) | 15.6 (≈ 68.2 µM) | 31.2 (≈ 136 µM) | MIC (Candida tropicalis): 125 µg/mL (≈ 545 µM); MFC (Candida albicans): 125 µg/mL (≈ 545 µM); MIC (Aspergillus flavus): 31.2 µg/mL (≈ 136 µM); GI50 (NCI-H460): > 10 µg/mL
7 | O=C1C(Cl)=C(Cl)C(=O)N1CCCc1ccccc1 | > 10 | 15.6 (≈ 55 µM) | 15.6 (≈ 55 µM) | 15.6 (≈ 55 µM) | 7.81 (≈ 27.5 µM) | > 250 | 7.81 (≈ 27.5 µM) | 3.9 (≈ 13.7 µM) | > 10 | 15.6 (≈ 55 µM) | 15.6 (≈ 55 µM) | 3.9 (≈ 13.7 µM) | 3.9 (≈ 13.7 µM) | 7.81 (≈ 27.5 µM) | 3.9 (≈ 13.7 µM) | 31.2 (≈ 110 µM) | 15.6 (≈ 55 µM) | 3.9 (≈ 13.7 µM) | 3.9 (≈ 13.7 µM) | 31.2 (≈ 110 µM) | MIC (Candida tropicalis): 7.81 µg/mL (≈ 27.5 µM); MFC (Candida albicans): 15.6 µg/mL (≈ 55 µM); MIC (Aspergillus flavus): 15.6 µg/mL (≈ 55 µM); GI50 (NCI-H460): > 10 µg/mL

Source: ChEMBL document CHEMBL1772954, “Antifungal, cytotoxic and SAR studies of a series of N-alkyl, N-aryl and N-alkylphenyl-1,4-pyrrolediones and related compounds” (Bioorg Med Chem, 2011)
